High-throughput results deposited in PubChem by The Scripps Research Institute Molecular Screening Center.
Rows were chosen to be rich in hits. Some 1.8% of all compounds tested hit in one or more screens of this group.
NPY2 pot ag – NPY-Y2 potentiators or agonists, primary screen, cell-based. Neuropeptide Y receptor type 2 (Homo sapiens), P49146. activation, % at 3.6 µM. hit rate 0.45% among 220,000. cells expressing NPY-Y2, potentiator/agonist read-out; in the data active means activation above about 27%;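 further: cells stimulated with NPY near EC25 plus isoproterenol at EC100; 0% = vehicle plus submaximal agonist and 100% = vehicle plus saturating agonist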
Target sequence (P49146 whole entry, looked up): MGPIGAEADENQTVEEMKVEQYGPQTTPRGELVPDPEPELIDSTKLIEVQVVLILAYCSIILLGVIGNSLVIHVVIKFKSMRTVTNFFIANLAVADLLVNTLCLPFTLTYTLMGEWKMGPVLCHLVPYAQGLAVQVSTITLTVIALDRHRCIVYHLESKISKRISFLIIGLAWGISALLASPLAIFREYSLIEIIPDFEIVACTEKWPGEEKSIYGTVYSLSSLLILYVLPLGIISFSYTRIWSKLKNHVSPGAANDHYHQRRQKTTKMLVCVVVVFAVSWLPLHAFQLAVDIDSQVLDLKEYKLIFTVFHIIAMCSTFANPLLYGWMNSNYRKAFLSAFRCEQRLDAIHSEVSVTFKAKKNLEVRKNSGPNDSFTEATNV
NPY1 pot ag – NPY-Y1 receptor potentiators or agonists, primary screen, cell-based. activation, % at 3.6 µM. NPY-Y1 expressing cells, potentiator/agonist activation. AID 1304, 2008. hit rate 0.37% among 220,000; in the data active means activation above about 33%, passing the limit was not always enough;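 further: cells stimulated with NPY at EC10 then isoproterenol at EC100; 0% = low agonist plus stimulus and 100% = saturating agonist plus stimulus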
NPY-Y1 antag – NPY-Y1 receptor antagonists, primary screen, cell-based; AID 1040, 2008; HEK293-CNG Y1 cells, membrane potential fluorescence; NPY at EC95, then isoproterenol; inhibition, % at 3.6 µM; hit rate 1% among 200,000; Neuropeptide Y receptor type 1 (Homo sapiens), P25929;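 active means inhibition above the campaign mean inhibition of all tested compounds plus 3 SD, cut at about 20% in these data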;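 further: 0% = DMSO wells given NPY plus isoproterenol and 100% = isoproterenol alone without NPY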
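Assay system: HEK293 cells with Y1 receptor plus CNG channel | Probe or stimulus: NPY (25 nM), isoproterenol (1 µM), Ro 20-1724 (25 µM) | Timing: Compound incubation 1 h at room temperature, readout 45 min post-stimulation | Measured by: Membrane-potential fluorescent dye readout | Benchmarks: High control isoproterenol alone, low control NPY with isoproterenol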
NPY Y2 blocker – NPY-Y2 receptor antagonists, primary screen, cell-based. NPY-Y2 expressing cells, antagonist mode. Neuropeptide Y receptor type 2 (Homo sapiens), P49146. AID 793, 2007. hit rate 0.99% among 140,000. inhibition, % at 2.7 µM; in the data active means inhibition above about 17%;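 further: 0% = vehicle with agonist challenge and 100% = reference antagonist with challenge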
* marks the source's active call; other numbers are inactive results.

What do the screens show for `CC1CCC(NC(=O)CN2C(=O)C3CCCN3c3ncc(Cl)cc32)CC1` (stereo unspecified)?
NPY2 pot ag: -11; NPY1 pot ag: -18; NPY-Y1 antag: 29*; NPY Y2 blocker: 6

What do the screens show for `COc1ccc(OC)c2sc(N(CCN(C)C)C(=O)c3cc(Cl)sc3Cl)nc12`?
NPY2 pot ag: 79*; NPY1 pot ag: 90*; NPY-Y1 antag: -9

Results for CCN1C(=O)C(NC(C)=O)c2cc(Br)ccc21 (stereo unspecified) ?
NPY2 pot ag: 6; NPY1 pot ag: -15; NPY-Y1 antag: 13; NPY Y2 blocker: 9

What do the screens show for `O=C1c2ccccc2C(=O)N1CCCCN(C(=O)c1ccc([N+](=O)[O-])cc1)c1ccc(Cl)cc1`?
NPY2 pot ag: 95*; NPY1 pot ag: 67*; NPY-Y1 antag: 17; NPY Y2 blocker: 12

What do the screens show for `CN(C)CCCN(C(=O)/C=C/c1cccs1)c1nc2ccc(F)cc2s1`?
NPY2 pot ag: 10; NPY1 pot ag: -9; NPY-Y1 antag: 9

What do the screens show for `COC(=O)CSc1nnc(-c2ccc(S(=O)(=O)NCc3cccs3)cc2)o1`?
NPY2 pot ag: 84*; NPY1 pot ag: 101*; NPY-Y1 antag: -14; NPY Y2 blocker: 2

What do the screens show for `O=C(Nc1ccc(F)cc1)OCCOc1ccc(Br)cc1`?
NPY2 pot ag: -45; NPY1 pot ag: -56

How did CCCSC(=O)N(CC)CC(=O)Nc1c(CC)cccc1CC do in these assays?
NPY2 pot ag: -24; NPY1 pot ag: -23; NPY-Y1 antag: 18; NPY Y2 blocker: 20*

How did COc1ccc(-c2ccc(CO)o2)cc1N do in these assays?
NPY2 pot ag: -7; NPY1 pot ag: 18; NPY-Y1 antag: 4

How did CCC(C)NC(=O)CCC(=O)Nc1ccc2nc(N3CCOCC3)cc(C)c2c1 (stereo unspecified) do in these assays?
NPY2 pot ag: 93*; NPY1 pot ag: 84*; NPY-Y1 antag: -19; NPY Y2 blocker: 5

Results for O=C(C(Sc1ccccc1)c1ccccc1)N1CCN(c2ccccc2F)CC1 (stereo unspecified) ?
NPY2 pot ag: -10; NPY1 pot ag: -10; NPY-Y1 antag: 36*; NPY Y2 blocker: 20*

How did C=C(C)c1cccc(C(C)(C)NC(=O)N(Cc2ccccc2)Cc2ccco2)c1 do in these assays?
NPY2 pot ag: -9; NPY1 pot ag: -5; NPY-Y1 antag: 14; NPY Y2 blocker: 28*

What do the screens show for `N#Cc1cc[n+](CC(=O)c2ccc(NC(=O)c3ccccc3)cc2)cc1`?
NPY2 pot ag: -2; NPY1 pot ag: 14

How did Cc1cc(N2CCCC2)nc2ccc(NC(=S)NCCCN3CCC(C)CC3)cc12 do in these assays?
NPY2 pot ag: -17; NPY1 pot ag: -22; NPY-Y1 antag: 12

Results for O=C(Cc1cccs1)N(Cc1ccco1)C1(C(=O)NC2CCCCC2)CCCCC1 ?
NPY2 pot ag: -11; NPY1 pot ag: 9; NPY-Y1 antag: 50*; NPY Y2 blocker: 30*

Results for O=C(Nc1nnc(-c2ccncc2)o1)c1ccc(Br)s1 ?
NPY2 pot ag: -8; NPY1 pot ag: -6; NPY-Y1 antag: 4

Results for CN(C)S(=O)(=O)c1cccc(NC(=O)c2ccncc2)c1 ?
NPY2 pot ag: -4; NPY1 pot ag: 5; NPY-Y1 antag: 1; NPY Y2 blocker: 1

Results for COc1ccc(S(=O)(=O)N2CCOCC2)cc1NC(=O)CSc1cccc[n+]1[O-] ?
NPY2 pot ag: -8; NPY1 pot ag: 11

What do the screens show for `Cn1ccnc1SCC(=O)c1cc2ccccc2o1`?
NPY2 pot ag: 4; NPY1 pot ag: -12; NPY-Y1 antag: 0; NPY Y2 blocker: 3

What do the screens show for `O=C(CC(c1ccco1)S(=O)(=O)c1ccccc1)c1ccccc1` (stereo unspecified)?
NPY2 pot ag: 0; NPY1 pot ag: 11; NPY-Y1 antag: 0

How did CCCN(CCC)CCCNC(=S)Nc1ccc2nc(N3CCCC3)cc(C)c2c1 do in these assays?
NPY2 pot ag: -11; NPY1 pot ag: -25; NPY-Y1 antag: 22*

Results for c1ccc(CN2CCN(c3nc(NCc4ccco4)c4ccccc4n3)CC2)cc1 ?
NPY2 pot ag: -16; NPY1 pot ag: -26; NPY-Y1 antag: 31*; NPY Y2 blocker: 28*

What do the screens show for `COc1cc(N=Nc2cccc(S(N)(=O)=O)c2)c2ccccc2c1N`?
NPY2 pot ag: 52*; NPY1 pot ag: 61*
